Assay results collected from several papers.
Compare with care: the assays were run in different laboratories. In brackets after ≈: the same amount, converted by molar mass.

CCN1CCN(c2cc3c(cc2F)c(=O)c(C(=O)O)cn3C2CC2)CC1
MIC (Salmonella enterica; microbial growth; ENTERITIDIS; 20 h, pH 5.5): 0.25 µg/mL (≈ 0.696 µM)

C[C@@H](O)[C@H]1C(=O)N2C(C(=O)O)=C(S[C@@H]3CN[C@H](C(=O)N(C)C)C3)[C@H](C)[C@H]12
MIC (Salmonella enterica; microbial growth, broth dilution; clinical isolate): ≤ 0.5 µg/mL

O=C1NC(=S)N/C1=C\c1c2ccccc2c(-c2ccc(N(c3ccccc3)c3ccccc3)cc2)c2ccccc12
MIC (Bacillus cereus; microbial growth, broth dilution; ATCC10876): > 1000 µg/mL

CC1(C)S[C@@H]2[C@H](NC(=O)[C@H](N)c3ccccc3)C(=O)N2[C@H]1C(=O)O
inhibition (Salmonella enterica; microbial growth, agar dilution; ENTERITIDIS; 26.93 µM): 100%

CN(C)[C@@H]1C(O)=C(C(N)=O)C(=O)[C@@]2(O)C(O)=C3C(=O)c4c(O)cccc4[C@@](C)(O)[C@H]3C[C@@H]12
MIC (Salmonella enterica; microbial growth; F98, TYPHIMURIUM; 20 h, pH 7): 1 µg/mL (≈ 2.25 µM)

O=c1cc(-c2ccc(O)cc2)oc2cc(O)cc(O)c12
inhibition (Helicobacter pylori; microbial growth, broth dilution; 125 µg/mL): 100%

O=C1NC(=S)N/C1=C\c1ccc(-c2ccc(N(c3ccccc3)c3ccccc3)cc2)cc1
MBC (Bacillus cereus; microbial killing, broth dilution; ATCC10876): > 1000 µg/mL

O=C(O)c1cn(C2CC2)c2cc(N3CCNCC3)c(F)cc2c1=O
MIC (Salmonella enterica; microbial growth; ENTERITIDIS; 20 h, pH 7): 0.0156 µg/mL (≈ 0.0471 µM)

O=C(O)CN1C(=O)/C(=C/c2ccc(-c3ccc(N(c4ccccc4)c4ccccc4)cc3)c3ccccc23)SC1=S
MBC (Bacillus cereus; microbial killing, broth dilution; ATCC10876): > 1000 µg/mL

CNC1=C([N+](=O)[O-])C2(C(=O)Nc3ccccc32)C2=C(O1)C(=O)c1ccccc1C2=O (centres unmarked)
MBC (Salmonella enterica; microbial killing; TYPHIMURIUM): ≤ 1000 µg/mL

C=C[C@@]1(C)C=C2CC[C@@H]3[C@](C)(CCC[C@@]3(C)C(=O)O)[C@H]2CC1
inhibition (Helicobacter pylori; microbial growth, broth dilution; 15.63 µg/mL): 86.3%

COc1cc(Cc2cnc(N)nc2N)cc(OC)c1OC
MIC (Salmonella enterica; microbial growth; F98, TYPHIMURIUM; 20 h, pH 7.2): 0.25 µg/mL (≈ 0.861 µM)

O=C(O)CN1C(=O)/C(=C/c2c3ccccc3c(-c3ccc(N(c4ccccc4)c4ccccc4)cc3)c3ccccc23)NC1=S
MIC (Bacillus cereus; microbial growth, broth dilution; ATCC10876): > 1000 µg/mL

Cc1cc(NS(=O)(=O)c2ccc(N)cc2)no1
MIC (Salmonella enterica; microbial growth; F98, TYPHIMURIUM; 20 h, pH 7.2): 64 µg/mL (≈ 253 µM)

O=C(O)CN1C(=O)/C(=C/c2ccc(-c3ccc(N(c4ccccc4)c4ccccc4)cc3)cc2)SC1=S
MBC (Bacillus cereus; microbial killing, broth dilution; ATCC10876): 31.3 µg/mL (≈ 59.9 µM)

CCn1cc(C(=O)O)c(=O)c2ccc(C)nc21
MIC (Salmonella enterica; microbial growth; 20 h, pH 7): 2 µg/mL (≈ 8.61 µM)

O=c1cc(-c2ccc(O)c(O)c2)oc2cc(O)cc(O)c12
inhibition (Helicobacter pylori; microbial growth, broth dilution; 31.25 µg/mL): 100%

CO/N=C(\C(=O)N[C@@H]1C(=O)N2C(C(=O)O)=C(CSc3nc(=O)c(=O)[nH]n3C)CS[C@H]12)c1csc(N)n1
MIC (Salmonella enterica; microbial growth; ENTERITIDIS; 20 h, pH 7): 0.0625 µg/mL (≈ 0.113 µM)

COc1cc([C@H]2OC[C@H]3[C@@H]2CO[C@@H]3c2cc(OC)c(O)c(OC)c2)cc(OC)c1O
inhibition (Helicobacter pylori; microbial growth, broth dilution; 31.25 µg/mL): 100%

O=C(N/N=C/c1ccc([N+](=O)[O-])o1)c1ccc(O)cc1
MIC90 (Salmonella enterica; microbial growth; ATCC13311 TYPHIMURIUM): 0.98 µg/mL (≈ 3.56 µM)

COc1cc(-c2cc(=O)c3c(O)cc(O)cc3o2)ccc1O
inhibition (Helicobacter pylori; microbial growth, broth dilution; 62.5 µg/mL): 100%

O=C(O)CN1C(=O)/C(=C/c2ccc(-c3ccc(N(c4ccccc4)c4ccccc4)cc3)cc2)NC1=S
MBC (Bacillus cereus; microbial killing, broth dilution; ATCC10876): 250 µg/mL (≈ 494 µM)

COc1c(N2C[C@@H]3CCCN[C@@H]3C2)c(F)cc2c(=O)c(C(=O)O)cn(C3CC3)c12
MIC90 (Salmonella enterica; microbial growth; ATCC13311 TYPHIMURIUM): 0.49 µg/mL (≈ 1.22 µM)

O=C(O)CN1C(=O)/C(=C/c2ccc(-c3ccc(N(c4ccccc4)c4ccccc4)cc3)c3ccccc23)NC1=S
MBC (Bacillus cereus; microbial killing, broth dilution; ATCC10876): > 1000 µg/mL

[H]/N=C(/N)N[C@H]1[C@H](O)[C@@H](O)[C@H](O[C@@H]2O[C@@H](C)[C@](O)(C=O)[C@H]2O[C@@H]2O[C@@H](CO)[C@H](O)[C@@H](O)[C@@H]2NC)[C@@H](N/C(N)=N\[H])[C@@H]1O
MIC (Salmonella enterica; microbial growth; 20 h, pH 7.2): 8 µg/mL (≈ 13.8 µM)

COC(=O)c1ccc(O)cc1
inhibition (Helicobacter pylori; microbial growth, broth dilution; 15.63 µg/mL): 100%
